Data published in ChEMBL document CHEMBL4184291, “Discovery of N-arylpyrroles as agonists of GPR120 for the treatment of type II diabetes” (Bioorg Med Chem Lett, 2018).

What was measured:
[1] = Stability of the compound in air assessed as oxidation; type: physicochemical
[2] = tested on: Mus musculus; test: Antiobesity activity in diet-induced obesity C57Bl6/J mouse model assessed as final insulin level in plasma at 3 mg/kg qd for 15 days measured on day 15 post 6 hrs fasting (reference value: 7304 +/- 2967 pg/ml); type: functional
[3] = tested on: Mus musculus; test: Antiobesity activity in diet-induced obesity C57Bl6/J mouse model assessed as final glucose level in plasma at 3 mg/kg qd for 15 days measured on day 15 post 6 hrs fasting (reference value: 184 +/- 30 mg/dL); type: functional
[4] = tested on: Mus musculus; test: Antiobesity activity in diet-induced obesity C57Bl6/J mouse model assessed as change in plasma insulin level at 3 mg/kg qd for 15 days measured on day 15 post 6 hrs fasting; type: functional
[5] = tested on: Mus musculus; test: Antiobesity activity in diet-induced obesity C57Bl6/J mouse model assessed as change in plasma glucose level at 3 mg/kg qd for 15 days measured on day 15 post 6 hrs fasting; type: functional
[6] = tested on: Mus musculus; test: Antiobesity activity in diet-induced obesity C57Bl6/J mouse model assessed as basal glucose level in plasma at 3 mg/kg qd for 15 days measured on day 15 post 6 hrs fasting (reference value: 187 +/- 24 mg/dL); type: functional
[7] = tested on: Mus musculus; test: Antiobesity activity in diet-induced obesity C57Bl6/J mouse model assessed as basal insulin level in plasma at 3 mg/kg qd for 15 days measured on day 15 post 6 hrs fasting (reference value: 16959 +/- 4943 pg/ml); type: functional
[8] = biological target: T1, Free fatty acid receptor 4 (Homo sapiens, UniProt Q5NUL3); test: Agonist activity at recombinant human GPR120 short isoform expressed in HEK293 cells assessed as intracellular calcium flux measured for 300 secs at 1 sec time interval by Fluo-4 NW based FLIPR assay; type: functional, cell-based
T1 sequence (Q5NUL3 whole entry): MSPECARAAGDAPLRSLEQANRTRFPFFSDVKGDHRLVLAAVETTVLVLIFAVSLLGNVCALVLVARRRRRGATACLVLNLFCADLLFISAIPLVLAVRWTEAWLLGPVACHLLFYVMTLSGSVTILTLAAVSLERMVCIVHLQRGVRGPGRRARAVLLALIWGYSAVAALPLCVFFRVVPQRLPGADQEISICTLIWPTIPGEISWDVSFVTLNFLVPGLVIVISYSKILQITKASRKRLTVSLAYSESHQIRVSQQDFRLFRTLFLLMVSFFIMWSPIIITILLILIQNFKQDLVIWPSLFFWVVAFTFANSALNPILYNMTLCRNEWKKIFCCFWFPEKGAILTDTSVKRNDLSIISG
Outline: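 Human GPR120 calcium-flux assay in HEK-293 cells; values are averages of n > 2 runs, SEM < ±25%.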

[9] = Half life in mouse liver microsomes; type: ADME, microsome
[10] = Half life in rat liver microsomes; type: ADME, microsome
[11] = Protein binding in mouse plasma; type: ADME, cell-free; conditions: read-out: PPB (converted)
[12] = Protein binding in human plasma; type: ADME, cell-free; conditions: read-out: PPB (converted)
[13] = Protein binding in rat plasma; type: ADME, cell-free; conditions: read-out: PPB (converted)
[14] = biological target: Cytochrome P450 3A4 (Homo sapiens, UniProt P08684); test: Inhibition of CYP3A4 (unknown origin); type: ADME
Chain of Cytochrome P450 3A4 (P08684 whole entry): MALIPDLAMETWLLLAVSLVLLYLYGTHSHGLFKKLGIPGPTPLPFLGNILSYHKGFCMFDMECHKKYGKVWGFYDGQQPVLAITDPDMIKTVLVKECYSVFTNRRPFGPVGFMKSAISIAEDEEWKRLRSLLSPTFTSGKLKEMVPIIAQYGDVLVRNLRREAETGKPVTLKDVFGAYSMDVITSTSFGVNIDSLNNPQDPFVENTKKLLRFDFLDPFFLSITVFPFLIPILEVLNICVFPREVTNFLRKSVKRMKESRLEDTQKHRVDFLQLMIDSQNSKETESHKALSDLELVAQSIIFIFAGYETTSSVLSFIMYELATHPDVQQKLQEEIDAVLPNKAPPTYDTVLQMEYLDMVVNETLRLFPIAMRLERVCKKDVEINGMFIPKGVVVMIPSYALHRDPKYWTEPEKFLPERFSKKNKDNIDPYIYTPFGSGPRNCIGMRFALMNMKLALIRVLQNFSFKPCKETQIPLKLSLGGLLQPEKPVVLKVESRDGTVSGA

[15] = biological target: Cytochrome P450 2D6 (Homo sapiens, UniProt P10635); test: Inhibition of CYP2D6 (unknown origin); type: ADME
Chain of Cytochrome P450 2D6 (P10635 whole entry): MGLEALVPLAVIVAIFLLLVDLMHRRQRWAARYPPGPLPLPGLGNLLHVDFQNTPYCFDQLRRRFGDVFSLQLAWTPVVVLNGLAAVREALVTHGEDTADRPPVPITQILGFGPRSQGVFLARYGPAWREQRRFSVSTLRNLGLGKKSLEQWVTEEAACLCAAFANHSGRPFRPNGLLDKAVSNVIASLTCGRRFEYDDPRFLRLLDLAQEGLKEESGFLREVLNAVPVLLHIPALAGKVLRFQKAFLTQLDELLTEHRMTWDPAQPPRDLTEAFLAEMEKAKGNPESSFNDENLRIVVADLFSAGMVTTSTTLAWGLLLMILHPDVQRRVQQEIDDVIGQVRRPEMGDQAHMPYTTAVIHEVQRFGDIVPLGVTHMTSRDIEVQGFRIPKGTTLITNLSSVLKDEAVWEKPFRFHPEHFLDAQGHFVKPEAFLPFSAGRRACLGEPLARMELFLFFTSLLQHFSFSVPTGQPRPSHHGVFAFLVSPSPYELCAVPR

[16] = Half life in human liver microsomes; type: ADME, microsome
[17] = biological target: T2, Cytochrome P450 1A2 (Homo sapiens, UniProt P05177); test: Inhibition of CYP1A2 (unknown origin); type: ADME
T2 sequence (P05177 whole entry): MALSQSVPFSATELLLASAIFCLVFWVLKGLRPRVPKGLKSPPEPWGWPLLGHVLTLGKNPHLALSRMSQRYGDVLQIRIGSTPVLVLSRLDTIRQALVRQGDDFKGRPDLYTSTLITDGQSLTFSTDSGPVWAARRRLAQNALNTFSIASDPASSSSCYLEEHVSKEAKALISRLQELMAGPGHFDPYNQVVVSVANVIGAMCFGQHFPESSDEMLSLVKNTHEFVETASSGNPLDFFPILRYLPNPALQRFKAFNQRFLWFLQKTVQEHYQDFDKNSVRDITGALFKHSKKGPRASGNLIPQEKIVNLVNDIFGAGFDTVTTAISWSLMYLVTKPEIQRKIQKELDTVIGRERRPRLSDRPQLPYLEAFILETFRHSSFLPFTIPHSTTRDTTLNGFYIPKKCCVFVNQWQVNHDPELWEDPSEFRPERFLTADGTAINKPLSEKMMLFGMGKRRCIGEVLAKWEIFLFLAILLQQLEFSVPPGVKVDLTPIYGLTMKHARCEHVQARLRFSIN

[18] = biological target: Cytochrome P450 2C9 (Homo sapiens, UniProt P11712); test: Inhibition of CYP2C9 (unknown origin); type: ADME
Chain of Cytochrome P450 2C9 (P11712 whole entry): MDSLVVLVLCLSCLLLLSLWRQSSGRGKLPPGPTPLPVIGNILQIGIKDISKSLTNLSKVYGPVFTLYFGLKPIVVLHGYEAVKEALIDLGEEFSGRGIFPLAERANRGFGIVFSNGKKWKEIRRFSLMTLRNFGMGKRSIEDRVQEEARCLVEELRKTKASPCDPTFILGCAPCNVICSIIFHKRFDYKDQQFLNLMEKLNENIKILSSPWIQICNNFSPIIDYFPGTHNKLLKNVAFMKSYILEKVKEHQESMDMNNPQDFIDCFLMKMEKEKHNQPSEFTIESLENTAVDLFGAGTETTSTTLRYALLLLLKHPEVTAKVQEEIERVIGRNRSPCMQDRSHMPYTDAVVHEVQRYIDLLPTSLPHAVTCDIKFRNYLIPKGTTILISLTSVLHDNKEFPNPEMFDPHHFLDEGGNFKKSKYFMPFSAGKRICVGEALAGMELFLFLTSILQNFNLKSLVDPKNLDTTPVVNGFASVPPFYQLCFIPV

[19] = biological target: Cytochrome P450 2C19 (Homo sapiens, UniProt P33261); test: Inhibition of CYP2C19 (unknown origin); type: ADME
Chain of Cytochrome P450 2C19 (P33261 whole entry): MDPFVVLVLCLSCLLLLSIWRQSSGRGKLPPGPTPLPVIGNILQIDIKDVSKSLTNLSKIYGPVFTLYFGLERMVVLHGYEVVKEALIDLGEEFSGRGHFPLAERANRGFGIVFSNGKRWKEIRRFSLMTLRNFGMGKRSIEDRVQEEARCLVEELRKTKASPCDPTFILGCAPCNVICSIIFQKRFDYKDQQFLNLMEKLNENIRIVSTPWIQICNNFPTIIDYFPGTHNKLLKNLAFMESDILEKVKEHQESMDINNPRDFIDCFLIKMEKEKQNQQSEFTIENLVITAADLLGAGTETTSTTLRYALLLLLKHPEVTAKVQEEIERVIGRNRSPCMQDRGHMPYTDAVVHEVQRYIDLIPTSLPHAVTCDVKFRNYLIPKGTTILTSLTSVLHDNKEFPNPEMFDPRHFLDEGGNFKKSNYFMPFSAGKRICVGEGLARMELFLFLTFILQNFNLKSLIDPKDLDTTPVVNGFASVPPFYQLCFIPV

With `Cc1c(CCC(=O)O)ccc(OCc2c(C(F)(F)F)ccn2-c2ccc(Cl)cc2)c1C` the Stability [1] was “Stable”.

For `CN(CCOc1ccc(CC2SC(=O)NC2=O)cc1)c1ccccn1` (centres undefined) [ROSIGLITAZONE], the Activity [2] was 1348 pg/mL, the Activity [3] was 148 mg/dL and the Activity [4] was -5970 pg/mL. For the same molecule, the Activity [5] was -36.6 mg/dL, the Activity [6] was 188 mg/dL and the Activity [7] was 15956 pg/mL.

With `O=C(O)CCc1cc(F)c(OCc2c(C(F)(F)F)ccn2-c2ccccc2)c(F)c1` the EC50 [8] was 100 to 101 nM.

With `CCc1ccc(-n2ccc(C(F)(F)F)c2COc2ccc(CCC(=O)O)c(F)c2F)cc1` the half-life [9] was 7 min, the half-life [10] was less than 4 min and the fraction unbound [11] was 0.0014. The fraction unbound [12] was 0.0002, the fraction unbound [13] was 0.0008 and the INH [14] was greater than 10 µM. For the same molecule, the INH [15] was greater than 10 µM, the half-life [16] was 15 min and the INH [17] was greater than 10 µM. For the same molecule, the INH [18] was 7 µM and the INH [19] was 9 µM.

In the case of `O=C(O)CCc1ccc(OCc2c(C(F)(F)F)ccn2-c2ccc(Cl)cc2)c(F)c1F`, the Stability [1] is reported as “Stable”.

In the case of `Cc1c(CCC(=O)O)ccc(OCc2cccn2-c2ccc(Br)cc2)c1C`, the Stability [1] is reported as “Unstable”.

With `Cc1ccc(-n2ccc(C(F)(F)F)c2COc2c(F)cc(CCC(=O)O)cc2F)cc1` the half-life [9] was 85 min, the half-life [10] was less than 4 min and the fraction unbound [11] was 0.0041. The fraction unbound [12] was 0.0008, the fraction unbound [13] was 0.0015 and the INH [14] was greater than 10 µM. The INH [15] was greater than 10 µM, the half-life [16] was 7 min and the INH [17] was greater than 10 µM. For the same molecule, the INH [18] was 4.2 µM and the INH [19] was greater than 10 µM.

Work on `COc1ccc(-n2ccc(C(F)(F)F)c2COc2c(F)cc(CCC(=O)O)cc2F)cc1` yielded an EC50 [8] of 184 nM.

With `COC(=O)CCc1cc(F)c(OCc2c(C(F)(F)F)ccn2-c2ccc(Cl)cc2)c(F)c1` the EC50 [8] was greater than 5000 nM.
